Measured values as given in ChEMBL document CHEMBL4390663, “Cationic biaryl 1,2,3-triazolyl peptidomimetic amphiphiles: synthesis, antibacterial evaluation and preliminary mechanism of action studies” (Eur J Med Chem, 2019).

What was measured:
Staphylococcus aureus [1] = assay: Antimicrobial activity against methicillin-resistant Staphylococcus aureus clinical isolate incubated for 18 hrs by CLSI method; type: functional
Staphylococcus aureus [2] = assay: Antimicrobial activity against vancomycin resistant Staphylococcus aureus NARSA VRS10 incubated for 18 hrs by CLSI method; type: functional; conditions: NARSA VRS10, 18 h
Staphylococcus aureus [3] = assay: Antimicrobial activity against methicillin-resistant Staphylococcus aureus clinical isolate with reduced daptomycin susceptibility incubated for 18 hrs by CLSI method; type: functional
Clostridioides difficile [4] = assay: Antibacterial activity against Clostridium difficile NSW132 RT027 incubated for 48 hrs by CLSI method; type: functional; conditions: NSW132 RT027, 48 h
Procedure, shortened: (§1)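 Broth microdilution per CLSI anaerobe method in pre-reduced (2-4 h) Brucella broth with haemin and vitamin K, 35 °C anaerobically for 48 h. Compounds from 5 mg/mL DMSO stocks, twofold dilutions in water mixed with double-strength broth; final 0.25–128 μg/mL. […] Triplicate; modal MIC read visually as lowest concentration inhibiting growth.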

Staphylococcus aureus [5] = assay: Antimicrobial activity against Staphylococcus aureus ATCC 43300 incubated for 18 hrs by CLSI method; type: functional; conditions: ATCC 43300, 18 h
Streptococcus pneumoniae [6] = assay: Antibacterial activity against MDR Streptococcus pneumoniae ATCC 700677 incubated for 18 hrs by CLSI method; type: functional; conditions: ATCC 700677, 18 h
Enterococcus faecalis [7] = assay: Antibacterial activity against Enterococcus faecalis ATCC 29212 incubated for 24 hrs by CLSI method; type: functional; conditions: ATCC 29212, 24 h
Enterococcus faecalis [8] = assay: Antimicrobial activity against vancomycin-resistant Enterococcus faecalis clinical isolate incubated for 18 hrs by CLSI method; type: functional
Pseudomonas aeruginosa = assay: Antimicrobial activity against Pseudomonas aeruginosa ATCC 27853 incubated for 18 hrs by CLSI method; type: functional
Procedure, shortened: (§2)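 Screen run by CO-ADD: mid-log cultures in cation-adjusted MHB, 5 × 10^5 CFU/mL, compounds at up to 32 μg/mL in 1:2 serial dilutions (8 steps), final DMSO ≤0.5%, duplicate. 37 °C for 18 h without shaking; OD600 read against media-only and untreated-bacteria references. MIC = lowest concentration giving ≥80% inhibition; colistin standard.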

Staphylococcus aureus [9] = assay: Antimicrobial activity against glycopeptide intermediate susceptible Staphylococcus aureus NRS17 incubated for 18 hrs by CLSI method; type: functional; conditions: NRS17, 18 h
Staphylococcus aureus [10] = assay: Antimicrobial activity against methicillin-resistant Staphylococcus aureus ATCC 43300 incubated for 18 hrs by CLSI method; type: functional; conditions: ATCC 43300, 18 h
Staphylococcus aureus [11] = assay: Antimicrobial activity against glycopeptide intermediate susceptible/methicillin-resistant Staphylococcus aureus NRS1 incubated for 18 hrs by CLSI method; type: functional; conditions: NRS1, 18 h
Staphylococcus aureus [12] = assay: Antibacterial activity against methicillin-resistant Staphylococcus aureus NCTC 10442 incubated for 24 hrs by CLSI method; type: functional; conditions: NCTC 10442, 24 h
Procedure, shortened: (§3)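 Broth microdilution per CLSI aerobic guidance in Mueller Hinton broth, ambient air, 35 °C for 24 h. DMSO stocks were diluted in water, then serially diluted with double-strength broth inoculum added, for final 0.25–128 μg/mL. […] MIC was read visually as the lowest concentration inhibiting growth; the modal value of triplicates was recorded.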

Staphylococcus aureus [13] = assay: Antimicrobial activity against Staphylococcus aureus ATCC 29213 incubated for 24 hrs by CLSI method; type: functional; conditions: ATCC 29213, 24 h; procedure, shortened: as §3
Acinetobacter baumannii = assay: Antimicrobial activity against Acinetobacter baumannii ATCC 19606 incubated for 18 hrs by CLSI method; type: functional; procedure, shortened: as §2
Escherichia coli [14] = assay: Antibacterial activity against Escherichia coli ATCC 25922 incubated for 18 hrs by CLSI method; type: functional; procedure, shortened: as §2
Streptococcus pneumoniae [15] = assay: Antibacterial activity against Streptococcus pneumoniae ATCC 49619 incubated for 24 hrs by CLSI method; type: functional; conditions: ATCC 49619, 24 h
Procedure, shortened: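 CLSI broth microdilution in MHB with 2.5% lysed horse blood, 5% CO2, 35 °C, 24 h. Compounds from 5 mg/mL DMSO stocks diluted in water plus double-strength broth; final 0.25–128 μg/mL. […] Triplicate; modal MIC read visually as lowest growth-inhibiting concentration.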

[16] = Cytotoxicity against human HEK293 cells assessed as reduction in cell growth incubated for 20 hrs by resazurin dye-based fluorometric assay
Procedure, shortened: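 HEK293 cells, 5000 per well in DMEM + 10% FBS, exposed to compounds (top 32 μg/mL, 1:2 serial dilution ×8, ≤0.5% DMSO, duplicate) for 20 h at 37 °C, 5% CO2. Resazurin added (2.3 μg/mL final), 3 h further; fluorescence ex 560/em 590 nm. CC50 from sigmoidal dose-response fit against log concentration; tamoxifen standard.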

Klebsiella pneumoniae = assay: Antibacterial activity against Klebsiella pneumoniae 700603 incubated for 18 hrs by CLSI method; type: functional; procedure, shortened: as §2
Clostridioides difficile [17] = assay: Antibacterial activity against Clostridium difficile ATCC 700057 incubated for 48 hrs by CLSI method; type: functional; conditions: ATCC 700057, 48 h; procedure, shortened: as §1
Staphylococcus aureus [18] = assay: Bactericidal activity against exponential phase of Staphylococcus aureus ATCC 29213 assessed as reduction in bacterial count at 4 ug/ml measured at 2 hrs by time-kill kinetics assay; type: functional, organism-based
Escherichia coli [19] = assay: Induction of plasma membrane permeabilization in Escherichia coli NCTC 10418 at 64 ug/ml measured for 30 mins by propidium iodide staining based fluorescence assay relative to control; type: functional, organism-based
Escherichia coli [20] = assay: Induction of cytoplasmic membrane depolarization in Escherichia coli NCTC 10418 at 64 ug/ml incubated for 30 mins by diSC35 staining based fluorescence assay relative to control; type: functional
Procedure, shortened: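 Mid-log cells (1.5 McFarland) loaded with 4 µM diSC3(5) in the dark at room temperature: S. aureus in PBS 30 min; E. coli in 5 mM HEPES/20 mM glucose pH 7.2 for 60 min, then 100 mM KCl and 0.5 mM EDTA. Baseline fluorescence (ex 620/em 670 nm) ~8 min, then compound added (final 32 µg/mL S. aureus, 64 µg/mL E. coli), tracked ~30 min.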

CC(C)CCOc1ccc2ccccc2c1-c1c(OCc2cn(C[C@@H](CCCCN)NC(=O)CCc3ccccc3)nn2)ccc2ccccc12.Cl
MIC (Staphylococcus aureus [1]): 16 mg/L
MIC (Staphylococcus aureus [2]): 8 mg/L
MIC (Staphylococcus aureus [3]): 8 mg/L
MIC (Clostridioides difficile [4]): 32 mg/L
MIC (Staphylococcus aureus [5]): 4 mg/L
MIC (Streptococcus pneumoniae [6]): 8 mg/L
MIC (Enterococcus faecalis [7]): 8 mg/L
MIC (Enterococcus faecalis [8]): 4 mg/L
MIC (Pseudomonas aeruginosa; ATCC 27853, 18 h): > 32 mg/L
MIC (Staphylococcus aureus [9]): 8 mg/L
MIC (Staphylococcus aureus [10]): 2 to 4 mg/L
MIC (Staphylococcus aureus [11]): 8 to 16 mg/L
MIC (Staphylococcus aureus [12]): 8 mg/L
MIC (Staphylococcus aureus [13]): 4 mg/L
MIC (Acinetobacter baumannii; ATCC 19606 = CIP 70.34 = JCM 6841, 18 h): > 32 mg/L
MIC (Escherichia coli [14]; ATCC 25922, 18 h): > 32 mg/L
MIC (Streptococcus pneumoniae [15]): 16 mg/L
CC50 at 20 h [16]: 3.5 mg/L
MIC (Klebsiella pneumoniae; Klebsiella pneumoniae, 700603, 18 h): > 32 mg/L
MIC (Clostridioides difficile [17]): 32 mg/L

COLISTIN
MIC (Pseudomonas aeruginosa): 0.25 mg/L
Activity (Staphylococcus aureus [18]): < 1000 CFU/mL
MIC (Acinetobacter baumannii; ATCC 19606 = CIP 70.34 = JCM 6841): 0.25 mg/L
Activity (Escherichia coli [19]): 75%
MIC (Escherichia coli [14]): 0.125 mg/L
MIC (Klebsiella pneumoniae): 0.25 mg/L
Activity (Escherichia coli [20]): 400%
